In brackets after ≈: the same amount, converted by molar mass. Activity calls are given as the source filed them. No cut-off for these calls is given here.
Assays:
Streptococcus pneumoniae [1] = assay: Antibacterial activity against Streptococcus pneumoniae assessed as growth inhibition by agar dilution assay; assay type: functional
Procedure, shortened: (§1)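 Agar dilution MIC per CLSI (aerobic and anaerobic methods); compounds dissolved in DMSO, reference antibiotics in sterile water. MIC taken as lowest concentration with no visible growth; determined at least twice on separate days, higher value reported. Clinical isolate ranges summarized as MIC50/MIC90.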

Streptococcus pneumoniae [2] = assay: Antibacterial activity against Streptococcus pneumoniae ATCC 49619 assessed as growth inhibition by agar dilution assay; assay type: functional; procedure, shortened: as §1
Escherichia coli = assay: Antibacterial activity against Escherichia coli ATCC 25922 assessed as growth inhibition by agar dilution assay; assay type: functional; procedure, shortened: as §1
Pseudomonas aeruginosa [3] = assay: Antibacterial activity against Pseudomonas aeruginosa assessed as growth inhibition by agar dilution assay; assay type: functional
Procedure, shortened: (§2)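 CLSI agar dilution MIC against aerobic and anaerobic strains. Test compounds were dissolved in DMSO and reference antibiotics in sterile water. MIC was taken as the lowest concentration showing no bacterial growth. Each MIC was determined at least twice on separate days, and the higher value was reported. E. coli PQ 37 was cultured in LA medium.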

Pseudomonas aeruginosa [4] = assay: Antibacterial activity against Pseudomonas aeruginosa ATCC 27853 assessed as growth inhibition by agar dilution assay; assay type: functional; procedure, shortened: as §1
Bacteroides fragilis [5] = assay: Antibacterial activity against Bacteroides fragilis assessed as growth inhibition by agar dilution assay; assay type: functional; procedure, shortened: as §1
Bacteroides fragilis [6] = assay: Antibacterial activity against Bacteroides fragilis ATCC 25285 assessed as growth inhibition by agar dilution assay; assay type: functional; procedure, shortened: as §1
Staphylococcus aureus [7] = assay: In vivo antibacterial activity against Staphylococcus aureus in New zealand rabbit keratitis model assessed as suppression of conjuctival congestion, conjuctival chemosis, infiltration, operative ulcer area and depth at 3 mg/ml administered topically every 4 hrs for four doses every day for 10 days starting 24 hrs post-infection by slit lamp biomicroscopy; assay type: functional, organism-based
Procedure, shortened: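 NZW rabbits (2.0−3.0 kg), anesthetized with iv sodium pentobarbital 30 mg/kg, given intracorneal S. aureus (about 7.5 × 10^6 CFU) from an overnight LB culture. Starting 24 h post-infection, 30 μL drops applied topically per eye every 4 h, four doses daily (8 a.m.–8 p.m.), for 10 days, masked. Test compound in PEG–water (1:1). Slit-lamp biomicroscopy before and after.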

Staphylococcus aureus [8] = assay: microbe, parasite or virus in culture; assay type: functional; settings: ATCC 6538
[9] = system: Brevibacillus laterosporus; assay: Antibacterial activity against Brevibacillus laterosporus ATCC 64 assessed as growth inhibition by agar dilution assay; assay type: functional
[10] = Cytotoxicity against CHL cells assessed as cell viability at 0.256 mg/ml after 24 hrs by MTT assay; assay type: cell-based, Cricetulus griseus; settings: chinese hamster, read-out: Activity
Procedure, shortened: (§3)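 CHL fibroblasts seeded at about 5 × 10^4 cells/mL, incubated overnight at 37 °C, 5% CO2, then exposed to compound at different concentrations for 24 h. Viability read by MTT, absorbance at 570 nm, relative to cells in medium alone (100%). Triplicate.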

Staphylococcus aureus [11] = assay: Antibacterial activity against Staphylococcus aureus ATCC 29213 assessed as growth inhibition by agar dilution assay; assay type: functional; procedure, shortened: as §1
Bacillus cereus = assay: Antibacterial activity against Bacillus cereus ATCC 10231 assessed as growth inhibition by agar dilution assay; assay type: functional
[12] = system: Staphylococcus epidermidis; assay: Antibacterial activity against methicillin-sensitive Staphylococcus epidermidis assessed as growth inhibition by agar dilution assay; assay type: functional; procedure, shortened: as §1
Staphylococcus aureus [13] = assay: Antibacterial activity against methicillin-resistant Staphylococcus aureus assessed as growth inhibition by agar dilution assay; assay type: functional; procedure, shortened: as §2
Staphylococcus aureus [14] = assay: Antibacterial activity against methicillin-sensitive Staphylococcus aureus assessed as growth inhibition by agar dilution assay; assay type: functional; procedure, shortened: as §1
[15] = system: Staphylococcus epidermidis; assay: Antibacterial activity against methicillin-resistant Staphylococcus epidermidis assessed as growth inhibition by agar dilution assay; assay type: functional; procedure, shortened: as §2
[16] = Cytotoxicity against CHL cells assessed as cell viability after 24 hrs by MTT assay; assay type: cell-based, Cricetulus griseus; settings: chinese hamster; procedure, shortened: as §3

Row | Compound | MIC (Escherichia coli) | MIC (Pseudomonas aeruginosa [4]) | MIC (Staphylococcus aureus [8]) | MIC [9] | viability at 24 h, 0.256 mg/ml [10] | MIC (Staphylococcus aureus [11]) | MIC (Bacillus cereus) | further results
1 | CC1(C)S[C@@H]2[C@H](NC(=O)Cc3ccccc3)C(=O)N2[C@H]1C(=O)[O-].[Na+] [PENICILLIN G SODIUM] |  |  |  |  |  |  |  | MIC (Streptococcus pneumoniae [1]): 8 µg/mL; MIC (Streptococcus pneumoniae [2]): 0.25 µg/mL
2 | CCN1CCN(C(=O)N[C@@H](C(=O)N[C@@H]2C(=O)N3[C@@H]2SC(C)(C)[C@@H]3C(=O)[O-])c2ccccc2)C(=O)C1=O.[Na+] [PIPERACILLIN SODIUM] | 4 µg/mL | 4 µg/mL |  |  |  |  |  | MIC (Pseudomonas aeruginosa [3]): 2 µg/mL
3 | CCC[C@@H]1C[C@@H](C(=O)N[C@@H]([C@H]2O[C@H](SC)[C@H](OP(=O)(O)O)[C@@H](O)[C@H]2O)[C@H](C)Cl)N(C)C1 [CLINDAMYCIN PHOSPHATE] |  |  |  |  |  |  |  | MIC (Bacteroides fragilis [5]): 0.03 µg/mL; MIC (Bacteroides fragilis [6]): 0.5 µg/mL
4 | CC1COc2c(N3CCN(C)CC3)c(F)cc3c(=O)c(C(=O)O)cn1c23 (stereo not drawn) |  |  |  |  |  |  |  | inhibition (Staphylococcus aureus [7]): Active
5 | Cc1cc(O)c2c(c1)C(=O)c1c(Cl)c(O)c(I)c(O)c1C2=O | > 256 µg/mL | > 256 µg/mL | 32 µg/mL (≈ 74.3 µM) | 32 µg/mL (≈ 74.3 µM) | > 75% | 64 µg/mL (≈ 149 µM) | 32 µg/mL (≈ 74.3 µM) | 
6 | CO[C@@]1(NC(=O)Cc2cccs2)C(=O)N2C(C(=O)[O-])=C(COC(N)=O)CS[C@@H]21.[Na+] [CEFOXITIN SODIUM] |  |  |  |  |  | 2 µg/mL |  | MIC [12]: 1 µg/mL; MIC (Staphylococcus aureus [13]): 128 µg/mL; MIC (Staphylococcus aureus [14]): 0.5 µg/mL; MIC [15]: 128 µg/mL
7 | Cc1c(Cl)c(O)c2c(c1Cl)C(=O)c1c(Cl)c(O)cc(O)c1C2=O | > 256 µg/mL | > 256 µg/mL | 8 µg/mL (≈ 21.4 µM) | 8 µg/mL (≈ 21.4 µM) | > 75% | 16 µg/mL (≈ 42.8 µM) | 8 µg/mL (≈ 21.4 µM) | IC90 at 24 h [16]: 256 µg/mL (≈ 685 µM)
8 | Cc1cc(O)c2c(c1)C(=O)c1c(Br)c(O)c(Br)c(O)c1C2=O | > 256 µg/mL | > 256 µg/mL | 8 µg/mL (≈ 18.7 µM) | 8 µg/mL (≈ 18.7 µM) | > 75% | 16 µg/mL (≈ 37.4 µM) | 8 µg/mL (≈ 18.7 µM) | IC90 at 24 h [16]: 128 µg/mL (≈ 299 µM)
9 | Cc1cc2c(c(O)c1I)C(=O)c1c(O)c(I)c(O)c(I)c1C2=O | > 256 µg/mL | > 256 µg/mL | 8 µg/mL (≈ 12.3 µM) | 8 µg/mL (≈ 12.3 µM) | > 75% | 16 µg/mL (≈ 24.7 µM) | 8 µg/mL (≈ 12.3 µM) | IC90 at 24 h [16]: 128 µg/mL (≈ 198 µM)
10 | Cc1cc(O)c2c(c1)C(=O)c1cc(O)c(I)c(O)c1C2=O | > 256 µg/mL | > 256 µg/mL | 16 µg/mL (≈ 40.4 µM) | 16 µg/mL (≈ 40.4 µM) | > 75% | 32 µg/mL (≈ 80.8 µM) | 16 µg/mL (≈ 40.4 µM) | 
11 | CN[C@H](CC(C)C)C(=O)N[C@H]1C(=O)N[C@@H](CC(N)=O)C(=O)N[C@H]2C(=O)N[C@H]3C(=O)N[C@H](C(=O)N[C@H](C(=O)O)c4cc(O)cc(O)c4-c4cc3ccc4O)[C@H](O)c3ccc(c(Cl)c3)Oc3cc2cc(c3O[C@@H]2O[C@H](CO)[C@@H](O)[C@H](O)[C@H]2O[C@H]2C[C@](C)(N)[C@H](O)[C@H](C)O2)Oc2ccc(cc2Cl)[C@H]1O.Cl [VANCOMYCIN HYDROCHLORIDE] |  |  |  | 2 µg/mL |  |  | 2 µg/mL | 

— ChEMBL document CHEMBL3259660, “Haloemodin as novel antibacterial agent inhibiting DNA gyrase and bacterial topoisomerase I” (J Med Chem, 2014)
